Key:
[1] = biological target: Major prion protein (Homo sapiens) (UniProt P04156); assay: Binding affinity at human PrPC at 40 uM by SPR assay
[2] = biological target: Major prion protein (Mus musculus) (UniProt P04925); assay: Binding affinity at mouse PrPC at 40 uM by SPR assay
[3] = Inhibition of PrPSc formation in mouse SMB cells at 2.5 uM after 5 days […] relative to control; format: functional; conditions: 120 h
Method in brief: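 Scrapie-infected SMB mouse cells seeded at 3 × 10⁴ per well, attached 24 h, then exposed 5 days to compound. DMSO stocks were 400× final, diluted 20-fold into Hank's salt solution, then 20-fold into medium. Lysates were dot-blotted at about 30-40 µg protein, guanidine thiocyanate treated, and probed with anti-PrP 6H4 with ECL detection. PrP^Sc was expressed relative to untreated control, as the mean of triplicates with standard deviation.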

Sequence of Major prion protein (Mus musculus) (P04925 whole entry): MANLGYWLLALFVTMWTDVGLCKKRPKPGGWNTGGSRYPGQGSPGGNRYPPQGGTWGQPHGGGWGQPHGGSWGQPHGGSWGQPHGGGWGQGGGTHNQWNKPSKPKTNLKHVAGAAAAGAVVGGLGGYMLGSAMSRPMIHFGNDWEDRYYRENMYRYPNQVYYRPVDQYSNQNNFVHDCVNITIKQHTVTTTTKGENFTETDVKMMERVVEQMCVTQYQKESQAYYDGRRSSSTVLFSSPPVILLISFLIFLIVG

Compound	RUmax [1]	RUmax [2]	inhibition at 2.5 µM [3]
O=C(Nc1sc(-c2ccccc2)nc1-c1ccccc1)c1nc2ccccc2s1	40.1%	0%	–
O=C(Nc1sc(-c2ccccc2)nc1-c1ccccc1)c1ccccc1C(F)(F)F	0%	0%	–
O=C(Nc1sc(-c2ccccc2)nc1-c1ccccc1)c1ccno1	0%	0%	–
O=C(Nc1sc(-c2ccccc2)nc1-c1ccccc1)c1ccccc1	0%	0%	–
O=C(Nc1sc(-c2ccccc2)nc1-c1ccccc1)c1ccc([N+](=O)[O-])o1	0%	0%	–
O=C(Nc1oc(-c2ccccc2)nc1-c1ccccc1)c1ccncc1	0%	0%	–
Cc1ccc(C(=O)Nc2sc(-c3ccccc3)nc2-c2ccccc2)s1	19.8%	0%	–
O=C(Nc1sc(-c2ccccc2)nc1-c1ccccc1)c1cc2ccccc2s1	21.1%	0%	–
O=C(Nc1oc(-c2ccccc2)nc1-c1ccccc1)c1cc2ccccc2o1	48.9%	58%	–
O=C(Nc1oc(-c2ccccc2)nc1-c1ccccc1)c1ccc2ccccc2n1	0%	0%	–
O=C(Nc1sc(-c2ccccc2)nc1-c1ccccc1)C(F)(F)F	9.5%	18.7%	13.7%
O=C(Nc1sc(-c2ccccc2)nc1-c1ccccc1)c1cccnc1	0%	0%	–
O=C(Nc1sc(-c2ccccc2)nc1-c1ccccc1)c1ccco1	6.5%	8.4%	–
O=C(Nc1oc(-c2ccccc2)nc1-c1ccccc1)c1ccc(C(F)(F)F)cc1	0%	0%	–
O=C(Nc1oc(-c2ccccc2)nc1-c1ccccc1)c1cc2ccccc2s1	48%	59.6%	–
O=C(Nc1oc(-c2ccccc2)nc1-c1ccccc1)c1ccco1	3.8%	0%	–
O=C(Nc1sc(-c2ccccc2)nc1-c1ccccc1)c1ccc(C(F)(F)F)cc1	0%	0%	–
O=C(Nc1oc(-c2ccccc2)nc1-c1ccccc1)c1ccc([N+](=O)[O-])o1	0%	0%	–
O=C(Nc1oc(-c2ccccc2)nc1-c1ccccc1)C1CC1	0%	0%	–
O=C(Nc1oc(-c2ccccc2)nc1-c1ccccc1)c1cccnc1	37.3%	40%	–
O=C(Nc1oc(-c2ccccc2)nc1-c1ccccc1)c1ccno1	18.3%	21.7%	–
COc1ccc(C(=O)Nc2oc(-c3ccccc3)nc2-c2ccccc2)cc1	0%	0%	–
O=C(Nc1oc(-c2ccccc2)nc1-c1ccccc1)c1cccs1	27.5%	37.4%	–
CCCC(CCC)C(=O)Nc1sc(-c2ccccc2)nc1-c1ccccc1	0%	0%	–
O=C(Nc1oc(-c2ccccc2)nc1-c1ccccc1)C(F)(F)F	13.7%	22%	35.1%
O=C(Nc1sc(-c2ccccc2)nc1-c1ccccc1)c1cccc(C(F)(F)F)c1	65%	0%	–
O=C(Nc1sc(-c2ccccc2)nc1-c1ccccc1)c1ccncc1	5%	8.5%	–
CC(C)(C)OC(=O)Nc1oc(-c2ccccc2)nc1-c1ccccc1	11.3%	10.6%	–
O=C(Nc1sc(-c2ccccc2)nc1-c1ccccc1)C1CC1	0%	0%	–
O=C(Nc1oc(-c2ccccc2)nc1-c1ccccc1)c1ccc(F)cc1	0%	0%	–

Source: ChEMBL document CHEMBL1142936, “Library synthesis and screening: 2,4-diphenylthiazoles and 2,4-diphenyloxazoles as potential novel prion disease therapeutics” (2007)
